For experiment [1], the system named is T98G. The experiment can be described thus: Growth inhibition of human T98G cells after 72 hrs by MTT assay. The experiment is classed as functional, cell-based. The gist of the method: (§1)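 Glioma lines were grown in RPMI with 10% heat-inactivated FCS, 4 mM glutamine, gentamicin and penicillin-streptomycin. Cells were plated for 24 h at 10,000–40,000 cells/mL, then exposed to compound for 72 h. MTT reduction to formazan was read at 570 nm (reference 630 nm). Six replicates were run.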
In general terms: Tetrazolium dyes change colour on reduction, which living cells bring about.

Experiment [2] deals with T98G. The experiment can be described thus: Selectivity index, ratio of IC50 for mouse astrocytes to IC50 for human T98G cells.
A short description of experiment [3]: Selectivity index, ratio of IC50 for mouse astrocytes to IC50 for human U373 cells. Set-up: species or system U-373MG ATCC.
For experiment [4], the system named is Hs 683. The experiment is described as follows: Selectivity index, ratio of IC50 for mouse astrocytes to IC50 for human Hs683 cells.
Experiment [5] can be described thus: Growth inhibition of human Hs683 cells after 72 hrs by MTT assay. Type of experiment: functional, cell-based. The settings on record: Hs 683, 72 h. The gist of the method:
as §1

A short description of experiment [6]: Growth inhibition of human U373 cells after 72 hrs by MTT assay. Type of experiment: functional, cell-based, U-373MG ATCC. The settings on record: U373 MG. The gist of the method: as §1
Experiment [7] relates to B16-F10. The experiment can be described thus: Growth inhibition of mouse B16F10 cells after 72 hrs by MTT assay. The experiment is classed as functional, cell-based. The settings on record: B16-F10, 72 h.
Experiment [8] concerns U-373MG ATCC. The experiment is described as follows: Induction of apoptosis in human U373 cells assessed as increase in subG1 cell population at 3 to 10 uM after 24 hrs by flow cytometric analysis. Type of experiment: functional, cell-based.
Experiment [9] is described as follows: Cell cycle arrest in human U373 cells assessed as accumulation at G0/G1 phase at 3 to 10 uM after 24 hrs by propidium iodide staining-based flow cytometric analysis. The note with it: U-373MG ATCC. Type of experiment: functional.
The nature of experiment [10]: Cell cycle arrest in human U373 cells assessed as accumulation at G0/G1 phase at 10 to 30 uM after 24 hrs by propidium iodide staining-based flow cytometric analysis. The experiment is classed as functional. The note with it: U-373MG ATCC. In general terms: A flow cytometer gives signals particle by particle.
Experiment [11] in a line: Growth inhibition of human U373 cells assessed as global growth ratio after 72 hrs by quantitative videomicroscopic analysis relative to untreated control. The experiment is classed as functional, U-373MG ATCC. The settings on record: U373 MG. An outline of the steps:
(§2)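 U373 cells were cultured in 25 cm² flasks and filmed by computer-assisted phase-contrast time-lapse for 72 h, one image every 4 min. Growth level was the cell count in the last frame divided by the first. Global growth ratio was treated growth level over control growth level. Compounds were tested at 20 µM.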

The nature of experiment [12]: Cytostatic activity against human U373 cells assessed as global growth ratio by measuring number of cells counted in the last and the first frame of study at 20 uM by quantitative videomicroscopic analysis. Type of experiment: functional, U-373MG ATCC. An outline of the steps: as §2
The test system of experiment [13] is U-373MG ATCC. The experiment can be described thus: Induction of apoptosis in human U373 cells assessed as increase in subG1 cell population at 10 to 30 uM after 24 hrs by flow cytometric analysis. Type of experiment: functional, cell-based.
The nature of experiment [14]: Cell cycle arrest in human U373 cells assessed as accumulation at G0/G1 phase at 30 to 100 uM after 24 hrs by propidium iodide staining-based flow cytometric analysis. The note with it: U-373MG ATCC. The experiment is classed as functional.

Calls of active or inactive are those of the source. The calls are words filed in the database; no cut-off is given here. A value given as a limit tells only on which side of the number the result lay.

As usually defined, the IC50 is the concentration needed to halve the response being measured. High values mean lower potency, low ones higher potency. What is called IC80 is the concentration at which the effect reaches the 80% level.

On to `CC1(C)CC(NC(=O)Nc2ccc(Cl)cc2)c2cc(Br)ccc2O1` (stereo not drawn), for which the IC50 came to 27 µM in [1], 24 µM in experiment [5], 25 µM in experiment [6] and 9 µM in [7]. The “Ratio IC50” value in experiment [2], in experiment [3] and in experiment [4] was 5 each time.
For `CC1(C)CC(NC(=S)Nc2cccc([N+](=O)[O-])c2)c2cc(F)ccc2O1` (stereo not drawn), the IC50 was determined as 9 µM in experiment [1], 6 µM in [5], 6 µM in experiment [6] and 6 µM in [7]. The “Ratio IC50” value in [2], in experiment [3] and in experiment [4] was 2 each time.
Consider `CC1(C)CC(NC(=S)Nc2ccc(Cl)cc2)c2cc(Br)ccc2O1` (stereo not drawn), for which the outcome in [8] was inactive. The IC50 in experiment [1] was 22 µM; in [5], 9 µM; in experiment [6], 7 µM; in experiment [7] it was 7 µM. The result in [9] was Active. Further, the “Ratio IC50” value in [2], in experiment [3] and in experiment [4] was 2 each time.
On to `CC1(C)CC(NC(=S)Nc2ccc([N+](=O)[O-])cc2)c2cc(Br)ccc2O1` (stereo not drawn), for which the IC50 in experiment [1] turned out to be 5 µM; in experiment [5], 3 µM; in experiment [6] it was 9 µM; in [7] it was 3 µM. In addition, the “Ratio IC50” value in [2], in [3] and in experiment [4] was below 2 throughout.
Regarding `CC1(C)CC(NC(=S)Nc2cccc(C#N)c2)c2cc(Cl)ccc2O1` (stereo not drawn), the IC50 came to 10 µM in experiment [1], 6 µM in experiment [5], 7 µM in [6] and 6 µM in experiment [7]. Moreover, the “Ratio IC50” value in experiment [2], in experiment [3] and in experiment [4] was below 5 in each case.
As to `CC1(C)CC(NC(=S)Nc2cccc(C#N)c2)c2cc(F)ccc2O1` (stereo not drawn), the 50% inhibitory concentration (IC50) was determined as 39 µM in experiment [1], 33 µM in experiment [5], 30 µM in experiment [6] and 35 µM in experiment [7].
As for `CC1(C)CC(NC(=S)Nc2ccc(C#N)cc2)c2cc(Cl)ccc2O1` (stereo not drawn), the IC50 in [1] is 10 µM; in [5], 6 µM; in [6], 10 µM; in experiment [7] it was 7 µM. Also, the “Ratio IC50” value in experiment [2], in [3] and in experiment [4] was 3 throughout.
On to `COc1ccc(Cl)cc1C(=O)NCCc1ccc(S(=O)(=O)NC(=O)NC2CCCCC2)cc1` [GLYBURIDE], for which the outcome in experiment [10] was inactive. The IC50 in [6] is above 100 µM.
In the case of `CC1(C)CC(NC(=O)Nc2ccccc2Cl)c2cc(Cl)ccc2O1` (stereo not drawn), in [11], the IC80 stood at 20 µM. Further, the Ratio in experiment [12] stood at 0.2. The result in [13] was inactive. For the same compound, the IC50 in [1] worked out at 20 µM; in experiment [5] it was 25 µM; in experiment [6], 17 µM; in [7] it was 20 µM. In addition, the “Ratio IC50” value in [2], in experiment [3] and in [4] was above 10 in each case. In addition, in [10], the outcome was Active.
In the case of `CC1(C)CC(NC(=S)Nc2ccccc2Cl)c2cc(Br)ccc2O1` (stereo not drawn), the 50% inhibitory concentration (IC50) turned out to be 8 µM in experiment [1], 22 µM in [5], 34 µM in experiment [6] and 17 µM in experiment [7]. The “Ratio IC50” value in experiment [2], in experiment [3] and in [4] was below 5 throughout.
Turning to `CC1(C)CC(NC(=S)Nc2ccc(C#N)cc2)c2cc(F)ccc2O1` (stereo not drawn), the IC50 in [1] turned out to be 19 µM; in experiment [5], 14 µM; in experiment [6], 11 µM; in experiment [7], 5 µM. Moreover, the “Ratio IC50” value in experiment [2], in experiment [3] and in experiment [4] was 3 each time.
`CC1(C)CC(NC(=O)Nc2ccccc2Cl)c2cc(Br)ccc2O1` (stereo not drawn): the IC80 in experiment [11] turned out to be 20 µM. Moreover, the Ratio in [12] is 0.2. The outcome in experiment [13] was inactive. The IC50 in experiment [1] worked out at 11 µM; in experiment [5], 22 µM; in experiment [6], 19 µM; in experiment [7], 22 µM. Also, the “Ratio IC50” value in experiment [2], in experiment [3] and in experiment [4] was above 10 each time. Further, the outcome in experiment [10] was Active.
With `CC1(C)CC(NC(=S)Nc2ccc([N+](=O)[O-])cc2)c2cc(Cl)ccc2O1` (stereo not drawn), in [8], the outcome was inactive. The 50% inhibitory concentration (IC50) is 4 µM in [1], 2 µM in experiment [5], 3 µM in experiment [6] and 3 µM in experiment [7]. Moreover, the outcome in experiment [9] was Active. For the same compound, the “Ratio IC50” value in [2], in [3] and in experiment [4] was 2 in each case.
As to `CC(N/C(=N\C#N)Nc1ccncc1)C(C)(C)C` (stereo not drawn) [PINACIDIL ANHYDROUS], the result in [14] was inactive. Also, the IC50 in [6] was above 100 µM.
Take `Cn1nnc2c(C(N)=O)ncn2c1=O` [TEMOZOLOMIDE]: the IC50 in experiment [1] came out at 879 µM; in experiment [5], 956 µM; in experiment [6], 220 µM; in [7], 258 µM.
As to `CC1(C)CC(NC(=S)Nc2cccc([N+](=O)[O-])c2)c2cc(Br)ccc2O1` (stereo not drawn), the IC50 in experiment [1] came out at 4 µM; in experiment [5], 3 µM; in experiment [6] it was 4 µM; in [7], 5 µM. The “Ratio IC50” value in [2], in experiment [3] and in experiment [4] was 2 in each case.
`CC1(C)CC(NC(=O)NCc2ccccc2)c2cc(Br)ccc2O1` (stereo not drawn): the figures for the 50% inhibitory concentration (IC50) in experiment [1], in experiment [5] and in experiment [6] were 38 µM, 38 µM and 27 µM, respectively.
For the compound `CC1(C)CC(NC(=O)Nc2cccc(Cl)c2)c2cc(Br)ccc2O1` (stereo not drawn), the values for the IC50 in [1], in [5] and in experiment [6] were 67 µM, 61 µM and 69 µM, respectively.
Take `CC1(C)CC(NC(=S)Nc2cccc(Cl)c2)c2cc(Br)ccc2O1` (stereo not drawn): the 50% inhibitory concentration (IC50) is 9 µM in experiment [1], 8 µM in experiment [5], 8 µM in experiment [6] and 7 µM in experiment [7]. Further, the “Ratio IC50” value in [2], in experiment [3] and in experiment [4] was below 2 in each case.
With `CC1(C)CC(NC(=S)Nc2ccc([N+](=O)[O-])cc2)c2cc(F)ccc2O1` (stereo not drawn), the result in experiment [8] was inactive. Besides, the IC50 in [1] was 5 µM; in experiment [5], 3 µM; in experiment [6], 3 µM; in experiment [7], 4 µM. In addition, in [9], the outcome was Active. The “Ratio IC50” value in [2], in experiment [3] and in experiment [4] was 5 in each case.
As for `CC1(C)CC(NC(=S)Nc2cccc([N+](=O)[O-])c2)c2cc(Cl)ccc2O1` (stereo not drawn), the outcome in [8] was inactive. For the same compound, the half-inhibitory concentration (IC50) in experiment [1] worked out at 4 µM; in [5], 3 µM; in experiment [6], 3 µM; in experiment [7], 6 µM. Also, the outcome in experiment [9] was Active. Besides, the “Ratio IC50” value in experiment [2], in [3] and in experiment [4] was 3 throughout.
For `CC1(C)CC(NC(=S)NCc2ccccc2)c2cc(F)ccc2O1` (stereo not drawn), the IC50 came out at 40 µM in experiment [1], 25 µM in experiment [5] and 27 µM in [6].
The like results for `CC1(C)CC(NC(=O)Nc2cccc(Cl)c2)c2cc(F)ccc2O1` (stereo not drawn) were, in that order, 45 µM, 38 µM and 39 µM.
`CC1(C)CC(NC(=S)Nc2cccc(C#N)c2)c2cc(Br)ccc2O1` (stereo not drawn): the IC50 in [1] was determined as 9 µM; in experiment [5] it was 4 µM; in [6], 6 µM; in experiment [7], 7 µM. Besides, the “Ratio IC50” value in experiment [2], in experiment [3] and in experiment [4] was below 5 throughout.
Consider `CC1(C)CC(NC(=S)Nc2ccc(C#N)cc2)c2cc(Br)ccc2O1` (stereo not drawn), for which the half-maximal inhibitory concentration (IC50) came out at 24 µM in [1], 15 µM in experiment [5] and 22 µM in experiment [6]. For the same compound, the “Ratio IC50” value in experiment [2], in experiment [3] and in experiment [4] was 2 in each case.

The values above are taken from ChEMBL document CHEMBL2040777, “N-Aryl-N'-(chroman-4-yl)ureas and thioureas display in vitro anticancer activity and selectivity on apoptosis-resistant glioblastoma cells: screening, synthesis of simplified derivatives, and structure-activity relationship analysis” (Eur J Med Chem, 2012).
